From PubChem BioAssay
This is a sample that favours compounds with a hit; in the whole collection about 3.7% have one here.
KCNQ1 inh: human KCNQ1 channel inhibition; P51787; CHO-K1 KCNQ1, FluxOR thallium flux fluorescence; stronger effect = higher value; B-score at 10 µM; hit rate 1.3% among 310,000;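 active = compounds whose thallium flux B-score, printed positive for inhibition, exceeds three library SD while starting fluorescence stays within three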;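 also: channel opened by potassium depolarization with thallium stimulus after 20 min compound exposure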
hERG protect: compounds protecting human hERG from proarrhythmic drug block; hit rate 0.51% among 310,000; Q12809; AID 1511; CHO-hERG, FluxOR thallium flux, dofetilide IC70 present; activation (rescue from dofetilide block), less the hit threshold, % at 10 µM;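 active = activation above the mean of controls blocked by dofetilide plus 5 SD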;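 also: thallium influx through hERG after potassium depolarization seen as dye fluorescence rise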
KCNK9 inh: human KCNK9 channel inhibition. Q9NPC2. HEK293 KCNK9, FluxOR thallium flux fluorescence; stronger effect = lower value. B-score at 10 µM. hit rate 1.2% among 310,000;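 active = ratio B-score over 3 SD below the library mean, with starting fluorescence within 5 SD of its mean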;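 also: negative B-score means less thallium flux so channel inhibition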
Kir21 inh: Kir2.1 (mouse) channel inhibition. hit rate 0.85% among 310,000. P35561. B-score at 10 µM. HEK293-Kir2.1, FluxOR thallium flux fluorescence; stronger effect = lower value. AID 1672;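 active = fluorescence ratio B-score at or below minus 3 SD of library scores, with starting-brightness B-score within 2 SD, cut at about -4.2 in these data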;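 also: channel flux triggered by added potassium and thallium sulfate stimulus; B-score of peak minus minimum fluorescence over baseline after thallium stimulus; more negative B-score means stronger Kir2.1 block with less thallium influx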
KCNK3 block: human KCNK3 channel inhibition, primary screen; O14649; hit rate 0.84% among 340,000; AID 602410; B-score at 10 µM; CHO-KCNK3 thallium flux, FluxOR fluorescence; stronger effect = lower value;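 active = B-score under library mean minus 4 SD, starting fluorescence ratio at most library mean plus 5 SD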;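 also: more negative B-score means stronger inhibition of thallium flux through KCNK3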
Target sequence (O14649 whole entry, looked up): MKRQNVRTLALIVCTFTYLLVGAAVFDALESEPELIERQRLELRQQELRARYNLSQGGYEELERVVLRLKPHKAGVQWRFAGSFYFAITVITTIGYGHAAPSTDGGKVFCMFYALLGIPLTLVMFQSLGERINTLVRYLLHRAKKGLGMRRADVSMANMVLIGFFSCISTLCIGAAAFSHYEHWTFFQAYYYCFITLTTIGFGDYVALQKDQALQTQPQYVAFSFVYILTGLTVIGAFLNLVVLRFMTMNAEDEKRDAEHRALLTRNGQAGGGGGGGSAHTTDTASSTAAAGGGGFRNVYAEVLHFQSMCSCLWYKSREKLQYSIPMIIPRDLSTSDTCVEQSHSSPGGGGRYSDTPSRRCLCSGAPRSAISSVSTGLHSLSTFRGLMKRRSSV
KCNQ1 act: human KCNQ1 channel potentiation or activation; B-score at 10 µM; hit rate 0.35% among 310,000; CHO-K1 KCNQ1, thallium flux FluxOR fluorescence; stronger effect = higher value;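 active = fluorescence ratio B-score, a plate-corrected score, at least three library SD, with initial intensity B-score within 5 SD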
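Schedule – 37 °C overnight plating, 90-min dark dye load, 20-min compound pretreatment · System – stable KCNQ1 CHO-K1 line · Probe or stimulus – thallium- and potassium-containing depolarizing buffer · Measured by – kinetic FluxOR fluorescence, 10 s baseline plus 110 s post-stimulus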
A number is an active result.

`CCN(CC)c1ccc(/C=C/C(=O)c2cccnc2)cc1` gave KCNQ1 inh inactive, hERG protect inactive, KCNK9 inh inactive, Kir21 inh inactive, KCNK3 block inactive and KCNQ1 act inactive.
CN(CCc1ccccn1)C(=O)c1cc(COc2ccc(F)cc2F)on1 was read as KCNQ1 inh inactive, hERG protect inactive, KCNK9 inh inactive, Kir21 inh inactive, KCNK3 block inactive and KCNQ1 act inactive.
`CCN(C(=O)COC(=O)/C=C/c1cccc(Br)c1)C1CCS(=O)(=O)C1` (centres undefined) gave KCNQ1 inh inactive, hERG protect inactive, KCNK9 inh inactive, Kir21 inh inactive, KCNK3 block inactive and KCNQ1 act inactive.
For O=[N+]([O-])c1ccc(S(=O)(=O)N2CCN=C2SCc2cccnc2)cc1 the results were KCNQ1 inh inactive, hERG protect inactive, KCNK9 inh inactive, Kir21 inh inactive, KCNK3 block inactive and KCNQ1 act inactive.
Screening Cc1nc2ccccn2c1CN(C)C(=O)C1CCC(=O)N(Cc2cccc(F)c2)C1 (centres undefined) returned KCNQ1 inh inactive, hERG protect inactive, KCNK9 inh inactive, Kir21 inh inactive, KCNK3 block inactive and KCNQ1 act inactive.
Screening CCc1ccc(NC(=O)CCC(=O)Nc2nnc(C(C)C)s2)cc1 returned KCNQ1 inh inactive, hERG protect inactive, KCNK9 inh inactive, Kir21 inh inactive, KCNK3 block inactive and KCNQ1 act inactive.
`CCOC(=O)c1c(-c2ccccc2)csc1NC(=O)C(C)NCc1ccco1` (centres undefined) gave KCNQ1 inh 7, hERG protect inactive, KCNK9 inh inactive, Kir21 inh inactive, KCNK3 block inactive and KCNQ1 act inactive.
For CS(=O)(=O)N1N=C(c2ccco2)CC1c1ccccc1 (centres undefined) the results were KCNQ1 inh inactive, hERG protect inactive, KCNK9 inh inactive, Kir21 inh inactive, KCNK3 block inactive and KCNQ1 act inactive.
For Cc1ccc(NC(=O)C(C)OC(=O)Cc2c[nH]c3ccccc23)cc1 (centres undefined) the results were KCNQ1 inh inactive, hERG protect inactive, KCNK9 inh inactive, Kir21 inh -6.6, KCNK3 block inactive and KCNQ1 act inactive.
`CCOC(=O)CNC1CC(=O)N(c2cccc(Cl)c2)C1=O` (centres undefined) gave KCNQ1 inh inactive, hERG protect 5.3, KCNK9 inh inactive, Kir21 inh inactive, KCNK3 block inactive and KCNQ1 act inactive.
Screening COc1cc(/C=C/C(=O)OCC(=O)NC(=O)C2COc3ccccc3O2)ccc1OC(F)F (centres undefined) returned KCNK3 block inactive.
O=c1c2c3c(sc2[nH]c(=S)n1Cc1ccco1)CCC3 was read as KCNQ1 inh inactive, hERG protect 11, KCNK9 inh inactive, Kir21 inh inactive, KCNK3 block inactive and KCNQ1 act 15.
Screening COc1cccc(CN(C)C(=S)Nc2ccc(C)c(C)c2)c1 returned KCNQ1 inh inactive, hERG protect 4.7, KCNK9 inh inactive, Kir21 inh inactive, KCNK3 block inactive and KCNQ1 act inactive.
Screening Cc1cc([N+](=O)[O-])cc(/C=N/n2c(C)nc3ccccc3c2=O)c1O returned KCNQ1 inh inactive, hERG protect inactive, KCNK9 inh inactive, Kir21 inh inactive, KCNK3 block inactive and KCNQ1 act inactive.
`Cc1cccc(NCc2ccccc2OCc2ccccc2F)c1` gave KCNQ1 inh 9, hERG protect inactive, KCNK9 inh -7.5, Kir21 inh inactive, KCNK3 block inactive and KCNQ1 act inactive.
COc1ccc(-c2nc(CSCC(=O)NCCC3=CCCCC3)c(C)o2)cc1OC was read as KCNQ1 inh inactive, hERG protect inactive, KCNK9 inh inactive, Kir21 inh -5.1, KCNK3 block inactive and KCNQ1 act inactive.
N#C/C(=C\c1ccc(O)c([N+](=O)[O-])c1)c1nc2ccccc2s1 was read as KCNQ1 inh 6, hERG protect inactive, KCNK9 inh inactive, Kir21 inh inactive, KCNK3 block inactive and KCNQ1 act inactive.
`N#Cc1c[nH]n2c(=O)c3c(nc12)CCCC3` gave KCNQ1 inh inactive, hERG protect 5.4, KCNK9 inh inactive, Kir21 inh inactive and KCNQ1 act inactive.
